Series [1] deals with Acinetobacter baumannii. Briefly: Antimicrobial activity against cephalosporin-resistant Acinetobacter baumannii by spectrophotometry. The class given is functional. The gist of the method: (§1)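 Broth microdilution in Mueller–Hinton broth. Two-fold dilutions from 256 to 0.125 µg/mL. Inoculum 10^5 c.f.u./mL, diluted from a McFarland 0.5 culture. Incubated at 35 °C for 24 h and 48 h in a humid chamber, triplicate.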

Series [2] deals with Acinetobacter baumannii. Put plainly: Antimicrobial activity against Acinetobacter baumannii RSKK 02026 by spectrophotometry. The class given is functional. An outline of the steps:
as §1

For series [3], the system named is Proteus mirabilis. Briefly: Antimicrobial activity against extended spectrum beta lactamase expressing Proteus mirabilis by spectrophotometry. The class given is functional. An outline of the steps: as §1
Series [4] concerns Candida parapsilosis. Briefly: Antifungal activity against Candida parapsilosis ATCC 22019 by spectrophotometry. The class given is functional. The note with it: Lodderomyces parapsilosis. An outline of the steps: (§2)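 Yeast broth microdilution in RPMI-1640 with L-glutamine, buffered to pH 7 with MOPS. Inoculum 10^5 c.f.u./mL, prepared by the spectrophotometric method. Two-fold dilutions from 256 to 0.125 µg/mL. Incubated at 35 °C for 24 h and 48 h in a humid chamber, triplicate.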

Series [5] has as its system Proteus mirabilis. Put plainly: Antimicrobial activity against Proteus mirabilis ATCC 7002 by spectrophotometry. The class given is functional. An outline of the steps:
as §1

The test system of series [6] is Pseudomonas aeruginosa. Briefly: Antimicrobial activity against trimethoprim-sulfamethoxazole and tazobactum-induced Pseudomonas aeruginosa by spectrophotometry. The class given is functional. The gist of the method: as §1
For series [7], the system named is Escherichia coli. Briefly: Antimicrobial activity against extended spectrum beta lactamase expressing Escherichia coli by spectrophotometry. The class given is functional. The gist of the method:
as §1

Series [8] deals with Candida albicans. Briefly: Antifungal activity against Candida albicans ATCC 10231 by spectrophotometry. The class given is functional. The gist of the method:
as §2

Series [9] has as its system Escherichia coli. Put plainly: Antimicrobial activity against Escherichia coli ATCC 35218 by spectrophotometry. The class given is functional. The gist of the method: as §1
Series [10] concerns Klebsiella pneumoniae. Briefly: Antimicrobial activity against Klebsiella pneumoniae RSKK 574 by spectrophotometry. The class given is functional. An outline of the steps:
as §1

Series [11] concerns Klebsiella pneumoniae. Put plainly: Antimicrobial activity against extended spectrum beta lactamase expressing Klebsiella pneumoniae by spectrophotometry. The class given is functional. An outline of the steps:
as §1

The test system of series [12] is Staphylococcus aureus. Briefly: Antimicrobial activity against methicillin-resistant Staphylococcus aureus by spectrophotometry. The class given is functional. An outline of the steps: as §1
In series [13] the test system is Enterococcus faecalis. Briefly: Antimicrobial activity against Enterococcus faecalis ATCC 29212 by spectrophotometry. The class given is functional. An outline of the steps:
as §1

Series [14] concerns Enterococcus faecalis. Briefly: Antimicrobial activity against cephalosporin-resistant Enterococcus faecalis by spectrophotometry. The class given is functional. An outline of the steps:
as §1

The subject of series [15] is Bacillus subtilis. Briefly: Antimicrobial activity against Bacillus subtilis ATCC 6633 by spectrophotometry. The class given is functional. The gist of the method:
as §1

Series [16] concerns Bacillus subtilis. Briefly: Antimicrobial activity against ceftriaxone-resistant Bacillus subtilis by spectrophotometry. The class given is functional. The gist of the method:
as §1

The nature of series [17]: Cytotoxicity against MDBK cells after 48 hrs. The class given is cell-based, Bos taurus. The note with it: cattle.
The subject of series [18] is Human respirovirus 3. Put plainly: Antiviral activity against parainfluenza-3 virus infected in Vero cells assessed as reduction of virus-induced cytopathic effect. The class given is functional. The gist of the method: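 Vero cells grown in EMEM with 10% fetal calf serum. Two-fold dilutions from 51.2 to 0.012 µg/mL, with PI-3 added at its TCID50-based titre, held 2 h at 37 °C in 5% CO2. CPE scored by microscope against untreated controls, giving the CPE-inhibitory concentration range.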

A short description of series [19]: Cytotoxicity against african green monkey Vero cells after 48 hrs. The following applies: chlorocebus sabaeus. The class given is cell-based. The gist of the method:
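Confluent cell monolayers exposed to two-fold (Log2) dilutions of each sample (51.2–0.012 µg/mL) in EMEM, 5% CO2, 37 °C, 48 h. Scored by light microscopy against untreated cultures; rows damaging all cells counted toxic. Maximum non-toxic concentration (MNTC, µg/mL) taken as highest concentration leaving cells unaffected. Vero grown in EMEM/10% fetal calf serum with streptomycin/penicillin.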

The test system of series [20] is Pseudomonas aeruginosa. Briefly: microbe, parasite or virus in culture. The following applies: ATCC 10145.

Values after ≈ are worked out from the molar mass of the structure shown. Bounds are passed on as bounds.

We go through eight compounds from ChEMBL document CHEMBL1240443, “A study of cytotoxicity of novel chlorokojic acid derivatives with their antimicrobial and antiviral activities” (Eur J Med Chem, 2010).

For `CC(C)(C)OC(=O)N1CCN(Cc2oc(CCl)cc(=O)c2O)CC1`, the MIC in [1] was 16 mg/L (≈ 44.6 µM); in series [2], 8 mg/L (≈ 22.3 µM); in series [3] it was 64 mg/L (≈ 178 µM); in series [4], 8 mg/L (≈ 22.3 µM); in series [5], 16 mg/L (≈ 44.6 µM); in series [6], 16 mg/L (≈ 44.6 µM). Besides, the MIC in series [7] is 64 mg/L (≈ 178 µM); in [8], 4 mg/L (≈ 11.1 µM); in [9] it was 8 mg/L (≈ 22.3 µM); in series [10], 8 mg/L (≈ 22.3 µM); in series [11], 64 mg/L (≈ 178 µM); in series [12], 128 mg/L (≈ 357 µM). In addition, the MIC in series [13] was found to be 8 mg/L (≈ 22.3 µM); in series [14], 128 mg/L (≈ 357 µM); in series [15] it was 1 mg/L (≈ 2.79 µM); in series [16], 2 mg/L (≈ 5.57 µM); in series [20], 4 mg/L (≈ 11.1 µM). Moreover, the MNTC at 48 h in series [17] turned out to be 0.8 µg/mL; in series [19] it was 0.4 µg/mL. Also, the CPE-inhibitory concentration in series [18] came out at 0.2 µg/mL.
Take `C[C@H]1COc2c(N3CCN(C)CC3)c(F)cc3c(=O)c(C(=O)O)cn1c23.C[C@H]1COc2c(N3CCN(C)CC3)c(F)cc3c(=O)c(C(=O)O)cn1c23.O` [LEVOFLOXACIN]: the MIC is 64 mg/L in [1]; 0.12 mg/L in series [2]; 1 mg/L in series [3]; less than 0.12 mg/L in [5]; less than 0.12 mg/L in series [10]; 128 mg/L in series [12]. In addition, the MIC in series [13] was 0.5 mg/L; in series [14], 32 mg/L.
As for GENTAMICIN, the MIC in series [6] was 2 mg/L.
`Nc1nc2c(ncn2COCCO)c(=O)[nH]1` [ACYCLOVIR] showed an MNTC at 48 h in series [17] of 1.6 µg/mL. Moreover, in series [18], the CPE-inhibitory concentration was 0.012 µg/mL.
For the compound `CC1(C)S[C@@H]2[C@H](NC(=O)[C@H](N)c3ccccc3)C(=O)N2[C@H]1C(=O)O` [AMPICILLIN], the MIC was greater than 128 mg/L in [1]; 2 mg/L (≈ 5.72 µM) in [2]; greater than 128 mg/L in [3]; 2 mg/L (≈ 5.72 µM) in series [5]; greater than 128 mg/L in series [7]; 2 mg/L (≈ 5.72 µM) in series [10]. In addition, the MIC is greater than 128 mg/L in series [11]; greater than 128 mg/L in series [12]; 0.5 mg/L (≈ 1.43 µM) in series [13]; greater than 128 mg/L in series [14]; 0.12 mg/L (≈ 0.343 µM) in series [15]; 0.5 mg/L (≈ 1.43 µM) in [16].
In the case of `O=c1cc(CCl)oc(CN2CCN(C(c3ccccc3)c3ccc(Cl)cc3)CC2)c1O` (stereo not given), the MIC in [1] was found to be 16 mg/L (≈ 34.8 µM); in [2] it was 4 mg/L (≈ 8.71 µM); in series [3], 64 mg/L (≈ 139 µM); in series [4] it was 8 mg/L (≈ 17.4 µM); in series [5], 8 mg/L (≈ 17.4 µM); in series [6], 16 mg/L (≈ 34.8 µM). Also, the MIC in series [7] turned out to be 64 mg/L (≈ 139 µM); in series [8] it was 4 mg/L (≈ 8.71 µM); in series [9], 4 mg/L (≈ 8.71 µM); in series [10], 4 mg/L (≈ 8.71 µM); in series [11] it was 64 mg/L (≈ 139 µM); in series [12], 64 mg/L (≈ 139 µM). In addition, the MIC in series [13] was 16 mg/L (≈ 34.8 µM); in series [14], 32 mg/L (≈ 69.7 µM); in series [15], 1 mg/L (≈ 2.18 µM); in series [16], 2 mg/L (≈ 4.35 µM); in [20], 2 mg/L (≈ 4.35 µM). For the same compound, the MNTC at 48 h in series [17] and in series [19] was 0.4 µg/mL in each case. Also, the CPE-inhibitory concentration in series [18] turned out to be 0.1 µg/mL.
Regarding `CCOC(=O)C1=C[C@@H](OC(CC)CC)[C@H](NC(C)=O)[C@@H](N)C1` [OSELTAMIVIR], the CPE-inhibitory concentration in [18] stood at 0.012 µg/mL. Also, the MNTC at 48 h in series [19] worked out at 1.6 µg/mL.
As to `O=c1cc(CCl)oc(CN2CCN(Cc3ccc(Cl)c(Cl)c3)CC2)c1O`, the MIC in series [1] came out at 16 mg/L (≈ 38.3 µM); in [2] it was 8 mg/L (≈ 19.2 µM); in [3], 64 mg/L (≈ 153 µM); in series [4], 8 mg/L (≈ 19.2 µM); in series [5], 16 mg/L (≈ 38.3 µM); in series [6], 16 mg/L (≈ 38.3 µM). Further, the MIC in series [7] turned out to be 4 mg/L (≈ 9.58 µM); in series [8] it was 4 mg/L (≈ 9.58 µM); in series [9], 8 mg/L (≈ 19.2 µM); in series [10], 8 mg/L (≈ 19.2 µM); in [11], 4 mg/L (≈ 9.58 µM); in series [12], 128 mg/L (≈ 306 µM). For the same compound, the MIC in series [13] was determined as 16 mg/L (≈ 38.3 µM); in series [14] it was 128 mg/L (≈ 306 µM); in series [15], 1 mg/L (≈ 2.39 µM); in series [16], 2 mg/L (≈ 4.79 µM); in [20] it was 4 mg/L (≈ 9.58 µM). Moreover, the MNTC at 48 h turned out to be 0.4 µg/mL in series [17] and 0.8 µg/mL in [19]. In addition, in [18], the CPE-inhibitory concentration was determined as 0.05 µg/mL.
